# Test results from ChEMBL document CHEMBL1123792, “Nonsteroidal cardiotonics. 1. 2-Pyridyl-6,7-dihydro-3H,5H-pyrrolo[2,3-f]benzimidazol-6-ones, a novel class of cardiotonic agents” (1987).
# How the values were obtained:
# [1] = tested on: Felis catus; assay: Effective dose required to produce an increase in dP/dt50, blood pressure by 1500 mmHg/s was determined in cat by intravenous administration; assay type: functional
# Outline: (§1)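 Cats of either sex on pentobarbitone (45 mg/kg ip, then 0.1 mg/kg × min infusion), ventilated, open chest. Dextran 10 mL/kg iv, then desacetylmepitranolol 0.3 mg/kg iv for β-blockade failure. LVP/HR via Millar tip in left ventricle; BP, dP/dt50. Rising iv bolus doses 10 min apart, read at 10 min. ED1.5 = dose raising dP/dt50 by 1500 mmHg/s; usually mean of four.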
# [2] = tested on: Rattus norvegicus; assay: Maximum increase in dP/dt recorded in mmHg/s at the dose 3.0 mg/kg administered intravenously in rat.; assay type: functional; conditions: route intravenous
# Outline: (§2)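 Anesthetized rats, dP/dt50, BP and HR (HR from LVP by pulse counter) recorded continuously. Increasing single bolus doses into jugular vein, 0.5 mL/kg, 10 min apart. Values read 10 min post-injection as steady state, not 1–3 min peak. ED1.5 = dose raising dP/dt50 by 1500 mmHg/s; max = peak rise from control; usually mean of four.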
# [3] = tested on: Canis familiaris; assay: Effective dose required to produce an increase in dP/dt50, blood pressure by 1500 mmHg/s was determined in dog by intravenous administration; assay type: functional, Canis lupus familiaris
# Outline: (§3)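 Conscious mongrel dogs (both sexes, 25–30 kg), chronically instrumented via left thoracotomy, used ≥10 days after surgery. Femoral artery BP, Millar tip LV pressure, femoral vein injection. dP/dt taken at LVP 60 mmHg. Increasing iv doses 10 min apart, readings every 10 min. ED1.5 = dose raising dP/dt by 1500 mmHg/s; max = peak rise from control; usually mean of four.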
# [4] = tested on: Canis familiaris; assay: Maximum increase in dP/dt recorded in mmHg/s at the dose 3.0 mg/kg administered intravenously in dog; assay type: functional, Canis lupus familiaris; parameters: unit not given here; conditions: route intravenous; outline: as §3
# [5] = tested on: Felis catus; assay: Maximum increase in dP/dt recorded in mmHg/s at the dose 3.0 mg/kg administered intravenously in cat; assay type: functional; conditions: route intravenous; outline: as §1
# [6] = tested on: Rattus norvegicus; assay: Effective dose required to produce an increase in dP/dt50, blood pressure by 1500 mmHg/s was determined in rat by intravenous administration; assay type: functional; outline: as §2
# [7] = tested on: Rattus norvegicus; assay: Maximum increase in dP/dt recorded in mmHg/s at the dose 10.0 mg/kg administered intravenously in rat.; assay type: functional; conditions: route intravenous; outline: as §2
# [8] = tested on: Felis catus; assay: Maximum increase in dP/dt recorded in mmHg/s at the dose 10.0 mg/kg administered intravenously in cat; assay type: functional; conditions: route intravenous; outline: as §1
# [9] = tested on: Felis catus; assay: Maximum increase in dP/dt recorded in mmHg/s at the dose 1.0 mg/kg administered intravenously in cat; assay type: functional; conditions: route intravenous; outline: as §1
# [10] = tested on: Felis catus; assay: Maximum increase in dP/dt recorded in mmHg/s at the dose 0.1 mg/kg administered intravenously in cat; assay type: functional; conditions: route intravenous; outline: as §1
# [11] = tested on: Rattus norvegicus; assay: Maximum increase in dP/dt recorded in mmHg/s at the dose 1.0 mg/kg administered intravenously in rat.; assay type: functional; conditions: route intravenous; outline: as §2
# [12] = tested on: Canis familiaris; assay: Maximum increase in dP/dt recorded in mmHg/s at the dose in parentheses administered intravenously in dog; assay type: functional, Canis lupus familiaris; outline: as §3
# [13] = tested on: Canis familiaris; assay: Maximum increase in dP/dt recorded in mmHg/s at the dose 1.0 mg/kg administered intravenously in dog; assay type: functional, Canis lupus familiaris; conditions: route intravenous; outline: as §3
# [14] = tested on: Felis catus; assay: Maximum increase in dP/dt recorded in mmHg/s at the dose 0.3 mg/kg administered intravenously in cat; assay type: functional; conditions: route intravenous; outline: as §1
# [15] = tested on: Rattus norvegicus; assay: Maximum increase in dP/dt recorded in mmHg/s at the dose 0.1 mg/kg administered intravenously in rat.; assay type: functional; conditions: route intravenous; outline: as §2
smiles,measurement,setting,value
CCOC(=O)C1(C)C(=O)Nc2cc3[nH]c(-c4ccncc4)nc3cc21 (configuration not stated),ED1.5,[1],0.25 mg/kg
same,Max,[2],4200 mmHg/s
same,ED1.5,[3],0.64 mg/kg
same,Max,[4],>3.6
same,Max,[5],3700 mmHg/s
same,ED1.5,[6],0.09 mg/kg
CC1(C)C(=O)Nc2cc3[nH]c(Cc4ccncc4)nc3cc21,ED1.5,[1],0.6 mg/kg
same,Max,[7],4100 mmHg/s
same,Max,[8],3800 mmHg/s
same,ED1.5,[6],1.14 mg/kg
CC1(C(=O)NN)C(=O)Nc2cc3[nH]c(-c4ccncc4)nc3cc21 (configuration not stated),ED1.5,[6],>10 mg/kg
CC1(C)C(=O)Nc2cc3[nH]c(CCc4ccncc4)nc3cc21,ED1.5,[6],>10 mg/kg
O=C1Nc2cc3[nH]c(-c4ccncc4)nc3cc2C12CCCC2,ED1.5,[1],0.08 mg/kg
same,Max,[2],3300 mmHg/s
same,ED1.5,[3],0.77 mg/kg
same,Max,[9],2800 mmHg/s
same,Max,[4],2.2
same,ED1.5,[6],0.2 mg/kg
CCC1C(=O)Nc2cc3[nH]c(-c4cccnc4)nc3cc21 (configuration not stated),ED1.5,[1],0.15 mg/kg
same,Max,[7],4000 mmHg/s
same,Max,[9],2300 mmHg/s
same,ED1.5,[6],0.39 mg/kg
CC1C(=O)Nc2cc3[nH]c(-c4ccncc4)nc3cc21 (configuration not stated),ED1.5,[1],0.01 mg/kg
same,ED1.5,[3],0.58 mg/kg
same,Max,[10],2500 mmHg/s
same,Max,[11],4400 mmHg/s
same,Max,[4],1.7
same,ED1.5,[6],0.02 mg/kg
CC1(C)C(=O)Nc2cc3[nH]c(-c4cc[n+]([O-])cc4)nc3cc21,ED1.5,[3],0.44 mg/kg
same,Max,[11],4900 mmHg/s
same,ED1.5,[6],0.03 mg/kg
same,Max,[12],1800 mmHg/s
CC1(C)C(=O)Nc2cc3[nH]c(-c4ccccn4)nc3cc21,ED1.5,[1],0.23 mg/kg
same,Max,[2],2400 mmHg/s
same,ED1.5,[3],1.11 mg/kg
same,Max,[4],1.7
same,Max,[5],2700 mmHg/s
same,ED1.5,[6],0.96 mg/kg
O=C1Nc2cc3[nH]c(-c4ccncc4)nc3cc2C1C1CCCC1 (configuration not stated),ED1.5,[6],>10 mg/kg
CCCCc1ccc(-c2nc3cc4c(cc3[nH]2)C(C)(C)C(=O)N4)nc1,ED1.5,[6],>3 mg/kg
CC1(C)C(=O)Nc2cc3[nH]c(-c4ccnc(O)c4)nc3cc21,ED1.5,[1],0.21 mg/kg
same,Max,[7],3400 mmHg/s
same,Max,[9],2400 mmHg/s
same,ED1.5,[6],0.87 mg/kg
Cc1ccc(-c2nc3cc4c(cc3[nH]2)C(C)(C)C(=O)N4)cn1,ED1.5,[6],>3 mg/kg
Cc1cc(-c2nc3cc4c(cc3[nH]2)C(C)(C)C(=O)N4)ccn1,ED1.5,[1],0.03 mg/kg
same,ED1.5,[3],0.51 mg/kg
same,Max,[10],2700 mmHg/s
same,Max,[11],2500 mmHg/s
same,ED1.5,[6],0.29 mg/kg
same,Max,[13],1800 mmHg/s
CC1(C)C(=O)Nc2cc3[nH]c(/C=C/c4cccnc4)nc3cc21,Max,[7],4300 mmHg/s
same,ED1.5,[6],1.21 mg/kg
CCC1(CC)C(=O)Nc2cc3[nH]c(-c4ccncc4)nc3cc21,Max,[7],1900 mmHg/s
same,ED1.5,[6],>3 mg/kg
CC1(C)C(=O)Nc2cc3[nH]c(-c4ccnc(Cl)c4)nc3cc21,ED1.5,[1],0.07 mg/kg
same,Max,[11],3900 mmHg/s
same,ED1.5,[6],0.07 mg/kg
COc1nc(C)ccc1-c1nc2cc3c(cc2[nH]1)C(C)(C)C(=O)N3,ED1.5,[6],>10 mg/kg
CC(C)CC1C(=O)Nc2cc3[nH]c(-c4ccncc4)nc3cc21 (configuration not stated),ED1.5,[6],>3 mg/kg
CCC1C(=O)Nc2cc3[nH]c(-c4ccncc4)nc3cc21 (configuration not stated),ED1.5,[1],0.04 mg/kg
same,Max,[2],4500 mmHg/s
same,Max,[14],2500 mmHg/s
same,ED1.5,[3],0.09 mg/kg
same,ED1.5,[6],0.06 mg/kg
same,Max,[13],2300 mmHg/s
CC(C)C1C(=O)Nc2cc3[nH]c(-c4ccncc4)nc3cc21 (configuration not stated),Max,[7],2200 mmHg/s
same,ED1.5,[6],>3 mg/kg
CC1(C)C(=O)Nc2cc3[nH]c(-c4cccnc4)nc3cc21,ED1.5,[1],0.02 mg/kg
same,Max,[2],3500 mmHg/s
same,Max,[14],3500 mmHg/s
same,ED1.5,[3],0.51 mg/kg
same,Max,[4],2.5
same,ED1.5,[6],1 mg/kg
CC1C(=O)Nc2cc3[nH]c(-c4cccnc4)nc3cc21 (configuration not stated),ED1.5,[1],0.03 mg/kg
same,Max,[2],4600 mmHg/s
same,Max,[14],2300 mmHg/s
same,ED1.5,[3],0.08 mg/kg
same,ED1.5,[6],0.06 mg/kg
same,Max,[13],2400 mmHg/s
CC1(C)C(=O)Nc2cc3[nH]c(-c4ccncc4)nc3cc21 [ADIBENDAN],ED1.5,[1],0.01 mg/kg
same,Max,[14],2000 mmHg/s
same,ED1.5,[3],0.2 mg/kg
same,Max,[15],3700 mmHg/s
same,ED1.5,[6],0.01 mg/kg
same,Max,[13],2000 mmHg/s
Cc1[nH]c(=O)c(C#N)cc1-c1ccncc1 [MILRINONE],ED1.5,[1],0.13 mg/kg
same,Max,[7],3400 mmHg/s
same,ED1.5,[3],0.4 mg/kg
same,Max,[8],3000 mmHg/s
same,ED1.5,[6],0.14 mg/kg
same,Max,[13],2000 mmHg/s
